# Sampled rows, rich in hits. Any-hit rate of the full collection: about 1.7%.
# SUMO1 PPI mod: modulators of human SUMO1-mediated protein-protein interactions | P63165 | SUMO1 binding to a labelled peptide, TR-FRET, 1 h | inhibition, % at 20 µM | 0.33% of 360,000 active; in the data active = inhibition above about 37%
# LMPTP inh: blocks human LMPTP phosphatase; P24666; recombinant LMPTP-A, OMFP fluorogenic substrate, fluorescence intensity; inhibition, % at 20 µM; 0.22% of 360,000 active; AID 651560;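 active = compounds that cut the enzyme signal by at least half of the control window in the single-dose screen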;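 also: plate controls were DMSO wells with enzyme plus substrate for no effect and substrate without enzyme for full effect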
#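 test system = LMPTP-A | amount = 0.625 nM LMPTP-A final | reagent = fluorogenic phosphatase substrate OMFP at 400 µM final | incubation = 50 min at room temperature | benchmarks = no-enzyme low control, uninhibited high control | medium = Bis-Tris pH 6.0, DTT, detergent | signal = fluorescence intensity of OMFP turnover product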
# STEP inh: STEP (human) phosphatase inhibition | P54829 | recombinant STEP, OMFP fluorogenic substrate, fluorescence | inhibition, % at 20 µM | 0.25% of 360,000 active | AID 588621;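 active = inhibition at 20 µM, scaled per plate between control wells, above about 37%, limit read from the data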;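 also: 0% = DMSO with enzyme and substrate and 100% = substrate only without enzyme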
#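 System: STEP (striatal-enriched tyrosine phosphatase) enzyme, cell-free; medium: Bis-Tris pH 6.0 buffer with DTT, detergent; dosing: 20 µM, 1% DMSO; times: reaction 20 min, ambient temperature; detection: fluorescence, 480/540 nm; read-out basis: normalized % inhibition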
# Scp1 inh: inhibitors of human Scp-1 phosphatase. inhibition, % at 20 µM. Q9GZU7. 0.88% of 340,000 active. Recombinant Scp1, phosphopeptide, malachite green phosphate absorbance;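 active = inhibition above about 50% at 20 µM, limit read from the data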;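 also: plate controls were DMSO wells with enzyme for no effect and wells lacking enzyme for full effect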
#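 Test system: SCP-1 phosphatase catalytic domain, residues 76-261 | Compound dosing: One concentration, 20 µM, with 1.0% DMSO | Schedule: 45 min room-temperature reaction, 5 min colour, 30 min stabiliser | Detection: Absorbance at 630 nm | Read-out basis: % inhibition of SCP-1 phosphate liberation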
# CASP6 VEID inh: inhibitors of human caspase-6; purified caspase-6, Z-VEID-R110 cleavage fluorescence; inhibition, % at 12.5 µM; P55212; 0.53% of 350,000 active;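 active = mean inhibition across replicates at least about 35%, with every replicate also reaching that limit, limit read from the data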;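 also: 0% = median of neutral control wells and 100% = no fluorescence left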
# DNMT1 inh: blocks human DNA methyltransferase DNMT1 | P26358 | DNMT1 molecular beacon, Hinp1I cleavage, fluorescence | inhibition (reported as % activation of signal), % at 10 µM | 0.83% of 360,000 active; in the data active = inhibition above about 50%
# Scp-1 conf: Scp-1 (human) inhibition, single-dose confirmed; shares compounds with Scp1 inh; recombinant SCP-1 catalytic domain, phosphate release, malachite green absorbance; inhibition, % at 20 µM; 61% of 2,500 active;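 also: plate controls were DMSO with enzyme for no effect and buffer wells lacking enzyme for full effect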
# Scp-1 MG ctr: colorimetric interference in Scp-1 counter-screen. Colorimetric interference counterscreen, malachite green absorbance 630 nm. apparent inhibition (interference), % at 20 µM. 2,500 tested, under 10 active. shares compounds with Scp1 inh;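 also: compounds added after enzyme reaction finished so only phosphate colour detection is probed; plate controls were DMSO wells with completed Scp-1 reaction for no effect and substrate wells lacking enzyme for full effect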
# Scp-1 Tm shift: Scp-1 (human) binding by thermal shift. shares compounds with Scp1 inh. AID 540329. Recombinant SCP1, Sypro Orange thermal shift Tm. thermal shift relative to vanadate control, % at 40 µM. 25% of 1,500 active;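 active = substances whose mean melting-temperature shift, as a percentage of the reference inhibitor's shift, reaches about 5.3%, limit read from the data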;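 also: 0% = Tm of DMSO wells and 100% = Tm with sodium orthovanadate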
# DNMT1 inh conf: DNMT1 inhibition confirmation, single concentration. shares compounds with DNMT1 inh. DNMT1 molecular beacon HinP1I cleavage, fluorescence. inhibition, % at 10 µM. 8% of 2,300 active. AID 602385;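 active = average inhibition of at least 30% in the single-concentration confirmation test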
# DNMT1 interf: counter-screen for DNMT1 inhibitors: spectral interference; activation (fluorescence interference), % at 10 µM; DNMT1 molecular beacon spectral interference counterscreen, fluorescence 485/520; shares compounds with DNMT1 inh; 1% of 2,300 active;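 active = activation of at least 30% at 10 µM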;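 also: DNMT1 catalytic domain with a HinP1I cleavage step and a FAM/dabcyl DNA beacon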
# STEP conf: confirmation of human STEP phosphatase inhibitors | shares compounds with STEP inh | recombinant STEP, OMFP fluorogenic substrate, fluorescence | inhibition, % at 20 µM | 32% of 520 active; call rule not given here;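 also: 0% = enzyme with substrate plus DMSO and 100% = substrate without enzyme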
# The depositor's hits bear a star; x = no result shown.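 The calls were made as follows, unless noted: active = inhibition of at least 30% at 20 µM; inactive = the rest.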
SMILES,SUMO1 PPI mod,LMPTP inh,STEP inh,Scp1 inh,CASP6 VEID inh,DNMT1 inh,Scp-1 conf,Scp-1 MG ctr,Scp-1 Tm shift,STEP conf,others
Cc1c(Cl)cccc1NC(=S)N(CCCN1CCOCC1)Cc1cccs1,-3.0,-3.3,-0.8,-2.1,x,-2.0,x,x,x,x,
O=C(CSc1nc2ccccc2c(=O)n1-c1ccc(F)cc1)Nc1ccc(C(=O)O)cc1,4.3,-2.4,1.4,-15.6,-0.1,1.1,x,x,x,x,
CCc1cc(CNC(=O)c2ccc(OC3CCN(CCc4ccccc4)CC3)cc2)on1,4.2,11.9,92.5*,74.5*,2.6,20.6,64.8*,4.8,-3.0,-6.8,
Cc1ccc(C)c(S(=O)(=O)NCCOc2nc(NC(C)C)nc(NC(C)C)n2)c1,0.3,-0.2,-0.9,-0.1,2.7,0.7,x,x,x,x,
O=C(N/N=C/c1cccc([N+](=O)[O-])c1)c1ccc(Br)cc1,-6.8,64.9*,72.6*,98.2*,-0.6,19.8,85.9*,-8.5,-1.8,16.5*,
O=C(c1ccco1)N(Cc1ccc(Cl)cc1)Cc1ccco1,2.3,2.2,1.0,-11.0,3.8,0.6,x,x,x,x,
N#Cc1ccc(-c2ccc([C@H]3[C@H](CO)N4C(=O)CN(C(=O)C5CCCCC5)C[C@@H]34)cc2)cc1,x,x,x,x,1.1,x,x,x,x,x,
Cc1ccc(-c2csc3ncn(CC#N)c(=O)c23)cc1,11.1,1.2,-1.4,8.1,x,48.2,x,x,x,x,DNMT1 inh conf=4.8;DNMT1 interf=6.4
N#Cc1c(-c2ccccc2)c(C#N)c2nc3ccccc3n2c1N,-4.8,1.3,-0.6,-1.0,x,-20.1,x,x,x,x,
CC(=O)N1CCOc2ccc(S(=O)(=O)NCc3ccc(F)cc3)cc21,-2.4,22.4,73.0*,61.8*,40.1*,26.3,50.0*,-16.1,-8.9,30.1*,
Cc1ccc(O)c(C(=O)c2cnn(-c3ccc(S(=O)(=O)N4CCOCC4)cc3[N+](=O)[O-])c2)c1,-8.3,2.2,-0.1,-7.9,-0.5,-0.3,x,x,x,x,
NC(=O)COc1ccc(/C=N\NC(=O)c2ccc(-c3ccccc3)cc2)cc1,0.9,38.0,85.0*,86.1*,20.0,40.8,56.3*,-9.5,-32.5,2.2,
COc1ccc(-n2c(Cc3cccn3C)nnc2SCC(=O)NCc2ccco2)cc1,-0.8,-0.5,-0.6,14.7,4.6,0.9,x,x,x,x,
COc1ccc(NC(=O)/C(C#N)=C\c2ccc(OCc3ccc(C(=O)O)cc3)c(OC)c2)cc1,8.0,75.7*,89.4*,75.4*,7.5,-4.8,62.0*,-7.1,-9.5,4.9,
N#C/C(=C\c1ccc(OCc2ccc(F)cc2)cc1)C(=O)Nc1cccc(C(=O)O)c1,25.7,31.3,92.5*,92.6*,0.1,-2.9,74.3*,-4.0,4.8,6.0,
O=C(O)CSc1sc(=S)sc1SCC(=O)O,-12.5,0.6,58.3*,75.7*,x,-2.0,10.0,-11.5,x,13.7,
O=C(N/N=C/C(Br)=C/c1ccccc1)c1ccc([N+](=O)[O-])cc1,2.1,77.8*,87.8*,97.3*,-2.2,57.1*,84.3*,-12.3,1.8,6.1,DNMT1 inh conf=4.9;DNMT1 interf=-0.3
CCCCn1c(N)c(-c2nc3ccccc3o2)c2c([N+](=O)[O-])nn(C)c(=O)c21,-7.3,54.6*,57.8*,93.1*,1.2,86.8*,68.1*,-8.2,2.7,22.9,DNMT1 inh conf=0.3;DNMT1 interf=-1.5

# Screening results (PubChem)
